From ChEMBL document CHEMBL3297735, “Optimization of troglitazone derivatives as potent anti-proliferative agents: towards more active and less toxic compounds” (Eur J Med Chem, 2014)

Columns and labels:
[1] = Cytotoxicity against human MiaPaCa cells assessed as cell viability at 10 uM after 72 hrs by MTS assay in presence of 10% fetal calf serum relative to control; type: functional; conditions: MIA PaCa-2, 72 h, read-out: Activity
[2] = Cytotoxicity against human MDA435 cells assessed as cell viability at 10 uM after 72 hrs by MTS assay in presence of 10% fetal calf serum relative to control; type: functional; conditions: MDA-MB-435, 72 h, read-out: Activity
[3] = Cytotoxicity against human hepatocytes assessed as cell viability at 100 uM after 90 mins by MTT assay relative to control; type: cell-based, Hepatocyte; conditions: read-out: Activity
In short: (§1)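 Cryopreserved human hepatocytes were plated at 0.1 × 10⁶ cells/well and exposed to compound for 90 min. MTT was then added for 30 min at 37 °C, plates were centrifuged, and formazan was dissolved in DMSO. Absorbance was read at 595 nm. Surviving cells are expressed as % of non-treated cells ± SEM.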

[4] = test system: PC-3; assay: Cytotoxicity against human PC3 cells assessed as cell viability at 10 uM after 72 hrs by MTS assay in presence of 10% fetal calf serum relative to control; type: functional; conditions: PC-3, 72 h, read-out: Activity
[5] = test system: LNCaP; assay: Cytotoxicity against human LNCAP cells assessed as cell viability at 10 uM after 72 hrs by MTS assay in presence of 10% fetal calf serum relative to control; type: functional; conditions: read-out: Activity
[6] = test system: MCF7; assay: Cytotoxicity against human MCF7 cells assessed as cell viability at 10 uM after 72 hrs by MTS assay in presence of 10% fetal calf serum relative to control; type: functional; conditions: MCF7, 72 h, read-out: Activity
In short: (§2)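 Cells were grown in RPMI with L-glutamine, 10% FCS, penicillin/streptomycin and fungizone at 37 °C under 5% CO2. Wells were seeded with 1900 cells for MCF-7 or 1300 cells for MDA-MB-231. After 24 h, compound was added from a 10 mM DMSO stock (final DMSO 1%) for 72 h, with DMSO-only controls. Viable cells were read by MTS at 490 nm and expressed as % of untreated. Mean ± SEM, N = 3.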

[7] = test system: MDA-MB-231; assay: Cytotoxicity against human MDA-MB-231 cells assessed as cell viability at 10 uM after 72 hrs by MTS assay in presence of 10% fetal calf serum relative to control; type: functional; conditions: MDA-MB-231, 72 h, read-out: Activity; in short: as §2
[8] = Cytotoxicity against human hepatocytes assessed as cell viability at 200 uM after 90 mins by MTT assay relative to control; type: cell-based, Hepatocyte; conditions: read-out: Activity; in short: as §1
[9] = Toxicity in BALBc/AnNHsd mouse assessed as mortality at 34 mg/kg, iv relative to control; type: organism-based; set-up: dose 34 mg/kg, route intravenous; conditions: in vivo
[10] = Acute toxicity in iv dosed BALBc/AnNHsd mouse; type: organism-based; conditions: in vivo
In short: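 Acute toxicity run in female BALBc/AnNHsd mice given the compounds by intravenous injection. The read-out was the maximum tolerated dose (MTD). Compounds were dissolved in a mixture of solvents, and the top dose was capped by solubility in that mixture.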

[11] = test system: HepG2; assay: Cytotoxicity against human HepG2 cells assessed as cell viability at 10 uM after 72 hrs by MTS assay in presence of 10% fetal calf serum relative to control; type: functional; conditions: HepG2, 72 h, read-out: Activity
[12] = test system: HCT-116; assay: Cytotoxicity against human HCT116 cells assessed as cell viability at 10 uM after 72 hrs by MTS assay in presence of 10% fetal calf serum relative to control; type: functional; conditions: HCT-116, 72 h, read-out: Activity
[13] = test system: Mus musculus; assay: Toxicity in BALBc/AnNHsd mouse assessed as mortality at 65.5 mg/kg, iv; type: organism-based; set-up: dose 65.5 mg/kg, route intravenous; conditions: in vivo
[14] = test system: Mus musculus; assay: Toxicity in BALBc/AnNHsd mouse assessed as change in body weight at 65.5 mg/kg, iv measured on day 2 (reference value: 19 +/- 1 g); type: organism-based; set-up: dose 65.5 mg/kg, route intravenous; conditions: in vivo
In short: (§3)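 Acute toxicity was assessed in female BALBc/AnNHsd mice after intravenous injection of compound in a solvent mixture, to estimate the maximum tolerated dose.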

[15] = test system: MCF7; assay: Cytotoxicity against human MCF7 cells after 24 hrs by CellTiterGlo assay in presence of 1% fetal calf serum; type: functional, cell-based; conditions: MCF7, 24 h
In short: (§4)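 MCF-7 was maintained in phenol red DMEM and MDA-MB-231 in L-15. Cells were seeded in 6-well plates at 8.10⁴ cells/well in medium with 10% FCS and 2 mM L-glutamine. Medium was then switched to 1% FCS with 2 mM L-glutamine for treatment, with 0.1% DMSO controls. Cells were washed, trypsinized and counted with CellTiter-Glo luminescence. Each treatment was run in triplicate, and IC50 was taken as the concentration halving viable cells.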

[16] = test system: Mus musculus; assay: Toxicity in BALBc/AnNHsd mouse assessed as change in body weight at 65.5 mg/kg, iv measured on day 1 (reference value: 17.67 +/- 0.33 g); type: organism-based; set-up: dose 65.5 mg/kg, route intravenous; conditions: in vivo; in short: as §3
[17] = test system: MDA-MB-231; assay: Cytotoxicity against human MDA-MB-231 cells after 24 hrs by CellTiterGlo assay in presence of 1% fetal calf serum; type: functional, cell-based; conditions: MDA-MB-231, 24 h; in short: as §4
[18] = test system: Mus musculus; assay: Toxicity in BALBc/AnNHsd mouse assessed as behavioral changes at 65.5 mg/kg, iv; type: organism-based; set-up: dose 65.5 mg/kg, route intravenous; conditions: in vivo
[19] = test system: Mus musculus; assay: Toxicity in BALBc/AnNHsd mouse assessed as change in body weight at 65.5 mg/kg, iv measured on day 15 (reference value: 18.33 +/- 0.33 g); type: organism-based; set-up: dose 65.5 mg/kg, route intravenous; conditions: in vivo; in short: as §3
[20] = test system: Mus musculus; assay: Toxicity in BALBc/AnNHsd mouse assessed as change in organ morphology at 65.5 mg/kg, iv; type: organism-based; set-up: dose 65.5 mg/kg, route intravenous; conditions: in vivo
[21] = test system: Mus musculus; assay: Toxicity in BALBc/AnNHsd mouse assessed as behavioral changes at 34 mg/kg, iv; type: organism-based; set-up: dose 34 mg/kg, route intravenous; conditions: in vivo; in short: as §3
[22] = test system: Mus musculus; assay: Toxicity in BALBc/AnNHsd mouse assessed as change in organ morphology at 34 mg/kg, iv; type: organism-based; set-up: dose 34 mg/kg, route intravenous; conditions: in vivo; in short: as §3
[23] = test system: Mus musculus; assay: Toxicity in BALBc/AnNHsd mouse assessed as change in body weight at 34 mg/kg, iv measured between day 1 and day 15 (reference value: 18 +/- 1 g); type: organism-based; set-up: dose 34 mg/kg, route intravenous; conditions: in vivo; in short: as §3
[24] = test system: Mus musculus; assay: Toxicity in BALBc/AnNHsd mouse assessed as mortality at 64.6 mg/kg, iv; type: organism-based; set-up: dose 64.6 mg/kg, route intravenous; conditions: in vivo

SMILES | viability at 10 µM [1] [%] | viability at 10 µM [2] [%] | viability at 1.5 h, 100 µM [3] [%] | viability at 10 µM [4] [%] | viability at 10 µM [5] [%] | viability at 10 µM [6] [%] | viability at 10 µM [7] [%] | viability at 1.5 h, 200 µM [8] [%] | MTD [10] [mg/kg] | viability at 10 µM [11] [%] | viability at 10 µM [12] [%] | also measured
Cc1c(C)c2c(c(C)c1O)CCC(C)(COc1ccc(/C=C3\SC(=O)NC3=O)cc1)O2 (stereo not drawn) | 95 | 73.1 | 62.8 | 83.1 | 85.4 | 84 | 69.3 | 43.1 | 34 | 82.3 | 88 | mortality [9]: > 50%
Cc1c(C)c2c(c(C)c1O)CCC(C)(COc1ccc(/C=C3\SC(=O)N(C)C3=O)cc1)O2 (racemic) | 80.2 | 94.7 | 147 | 85.5 | 66.8 | 100 | 64.3 | 127 | – | 60.3 | 68.4 | –
Cc1c(C)c2c(c(C)c1OC(=O)CCCCCCCN)CCC(C)(COc1ccc(/C=C3\SC(=O)N(C)C3=O)cc1)O2 (racemic) | 0 | 0 | 84.5 | 2.4 | 9.3 | 0 | 0 | 54.4 | – | 7.9 | 0.6 | –
Cc1c(C)c2c(c(C)c1CCCCCCNC(=O)OC(C)(C)C)CCC(C)(COc1ccc(/C=C3\SC(=O)NC3=O)cc1)O2 (racemic) | 69.7 | 60.9 | 85.1 | 73.7 | 32.2 | 75.5 | 49.3 | 80.3 | – | 22.7 | 45.2 | –
Cc1c(C)c2c(c(C)c1CCCCCCN)CCC(C)(COc1ccc(/C=C3\SC(=O)N(C)C3=O)cc1)O2.O=C(O)C(F)(F)F (racemic) | 0 | 0 | 82.6 | 7.7 | 11.6 | 0 | 0 | 82.7 | 65.5 | 0 | 0 | Activity [13]: Non-toxic; Activity [14]: 19 g; IC50 [15]: 6.1 µM; Activity [16]: 17.67 g; IC50 [17]: 6.7 µM; Activity [18]: Non-toxic; Activity [19]: 18.5 g; Activity [20]: Non-toxic
Cc1c(C)c2c(c(C)c1CCCCCCN)CCC(C)(COc1ccc(/C=C3\SC(=O)NC3=O)cc1)O2.O=C(O)C(F)(F)F (racemic) | 5.9 | 35.2 | 83.2 | 60.1 | 46.8 | 2.7 | 7.6 | 79.9 | 34 | 12.9 | 6.9 | Activity [21]: Non-toxic; Activity [22]: Non-toxic; IC50 [15]: 3.6 µM; Activity [23]: 21.5 g; Activity [24]: Toxic; IC50 [17]: 1.5 µM
Cc1c(C)c2c(c(C)c1OC(=O)OC(C)(C)C)CCC(C)(CN1C(=O)S/C(=C\c3ccc(O)cc3)C1=O)O2 (racemic) | 72.2 | 66 | 65.1 | 85.1 | 55 | 85.7 | 57.9 | 37.8 | – | 23.4 | 30.1 | –
Cc1c(C)c2c(c(C)c1O)CCC(C)(CN1C(=O)S/C(=C\c3ccc(O)cc3)C1=O)O2 (racemic) | 0 | 13.4 | 110 | 36.3 | 48.9 | 5.2 | 4.8 | 103 | – | 20.8 | 5.3 | –
Cc1c(C)c2c(c(C)c1O)CCC(C)(COc1ccc(CC3SC(=O)NC3=O)cc1)O2 (stereo not drawn) [TROGLITAZONE] | 98.3 | 87.8 | 52.2 | 86.2 | 82.8 | 96.7 | 88.1 | 22.5 | – | 85.8 | 90.7 | –
